Assay results taken from ChEMBL document CHEMBL1152949, “Synthesis and biological evaluation of febrifugine analogues as potential antimalarial agents” (Bioorg Med Chem, 2009).
In brackets after ≈: the same amount, converted by molar mass.

Tested on: Plasmodium berghei
Assay: Antimalarial activity against Plasmodium berghei infected ICR mice (Mus musculus) daily oral or subcutaneous dose for 8 days by Thompson test
Conditions: not given

Point of comparison: `O=C(C[C@H]1NCC[C@@H]1OCc1ccccc1)Cn1cnc2cccnc2c1=O`, MCD 0.77 mg/kg. Against it:
- O=C(C[C@H]1NCC[C@@H]1O)Cn1cnc2ccc(F)cc2c1=O — 8.8-fold higher, 6.8 mg/kg
- O=C(C[C@H]1NCC[C@@H]1O)Cn1cnc2ccc(C(F)(F)F)cc2c1=O — 10-fold higher, 7.9 mg/kg
- CCN(CC)CCCC(C)Nc1ccnc2cc(Cl)ccc12 (stereo not drawn) [CHLOROQUINE] — 52-fold higher, 40 mg/kg
- O=C(C[C@H]1NCC[C@@H]1O)Cn1cnc2cccc(C(F)(F)F)c2c1=O — 6.1-fold higher, 4.7 mg/kg
- O=C(C[C@H]1NCC[C@@H]1O)Cn1cnc2cccnc2c1=O — 4-fold higher, 3.1 mg/kg
- O=C(C[C@H]1NCC[C@@H]1O)Cn1cnc2ccc(F)c(F)c2c1=O — 12-fold higher, 8.9 mg/kg
- O=C(C[C@H]1NCC[C@@H]1O)Cn1cnc2cccc(F)c2c1=O — 9.2-fold higher, 7.1 mg/kg
- O=C(C[C@H]1NCC[C@@H]1O)Cn1cnc2ncccc2c1=O — 7.7-fold higher, 5.9 mg/kg
- O=C(C[C@H]1NCC[C@@H]1O)Cn1cnc2ccccc2c1=O — 11-fold higher, 8.4 mg/kg
- CC(C)(C)c1cccc2ncn(CC(=O)C[C@H]3NCC[C@@H]3O)c(=O)c12 — 51-fold higher, 39 mg/kg
- COc1ccc2c(=O)n(CC(=O)C[C@H]3NCC[C@@H]3O)cnc2c1 — 7.3-fold higher, 5.6 mg/kg
- O=C(C[C@H]1NCC[C@@H]1O)Cn1cnc2ccncc2c1=O — 3.8-fold higher, 2.9 mg/kg
- O=C(C[C@@H]1NCCC[C@H]1O)Cn1cnc2ccccc2c1=O [FEBRIFUGINE] — 16-fold higher, 12 mg/kg
- O=C(C[C@H]1NCC[C@@H]1O)Cn1cnc2cnccc2c1=O — 8.6-fold higher, 6.6 mg/kg
- O=C(C[C@H]1NCC[C@@H]1OCc1ccccc1)Cn1cnc2cccc(C(F)(F)F)c2c1=O — within 1.5-fold, 0.69 mg/kg
- CC(C)(C)c1ccc2ncn(CC(=O)C[C@H]3NCC[C@@H]3O)c(=O)c2c1 — 55-fold higher, 42 mg/kg
- COc1cccc2c(=O)n(CC(=O)C[C@H]3NCC[C@@H]3O)cnc12 — 6.4-fold higher, 4.9 mg/kg

Same assay, conditions: Plasmodium berghei, po or sc, 192 h

Point of comparison: `CCN(CC)CCCC(C)Nc1ccnc2cc(Cl)ccc12` (stereo not drawn) [CHLOROQUINE], ED50 4.5 mg/kg. Against it:
- O=C(C[C@H]1NCC[C@@H]1O)Cn1cnc2ccc(F)cc2c1=O — 4.1-fold lower, 1.1 mg/kg
- O=C(C[C@H]1NCC[C@@H]1O)Cn1cnc2ccc(C(F)(F)F)cc2c1=O — 3-fold lower, 1.5 mg/kg
- O=C(C[C@H]1NCC[C@@H]1O)Cn1cnc2cccc(C(F)(F)F)c2c1=O — 6.1-fold lower, 0.74 mg/kg
- O=C(C[C@H]1NCC[C@@H]1O)Cn1cnc2cccnc2c1=O — 10-fold lower, 0.44 mg/kg
- O=C(C[C@H]1NCC[C@@H]1O)Cn1cnc2ccc(F)c(F)c2c1=O — 2.6-fold lower, 1.7 mg/kg
- O=C(C[C@H]1NCC[C@@H]1O)Cn1cnc2cccc(F)c2c1=O — 4.5-fold lower, 1 mg/kg
- O=C(C[C@H]1NCC[C@@H]1O)Cn1cnc2ncccc2c1=O — 3.5-fold lower, 1.3 mg/kg
- O=C(C[C@H]1NCC[C@@H]1O)Cn1cnc2ccccc2c1=O — 2.8-fold lower, 1.6 mg/kg
- O=C(C[C@H]1NCC[C@@H]1OCc1ccccc1)Cn1cnc2cccnc2c1=O — 32-fold lower, 0.14 mg/kg
- CC(C)(C)c1cccc2ncn(CC(=O)C[C@H]3NCC[C@@H]3O)c(=O)c12 — 1.9-fold higher, 8.7 mg/kg
- COc1ccc2c(=O)n(CC(=O)C[C@H]3NCC[C@@H]3O)cnc2c1 — 2.6-fold lower, 1.7 mg/kg
- O=C(C[C@H]1NCC[C@@H]1O)Cn1cnc2ccncc2c1=O — 9.2-fold lower, 0.49 mg/kg
- O=C(C[C@@H]1NCCC[C@H]1O)Cn1cnc2ccccc2c1=O [FEBRIFUGINE] — 2-fold lower, 2.3 mg/kg
- O=C(C[C@H]1NCC[C@@H]1O)Cn1cnc2cnccc2c1=O — 3.8-fold lower, 1.2 mg/kg
- O=C(C[C@H]1NCC[C@@H]1OCc1ccccc1)Cn1cnc2cccc(C(F)(F)F)c2c1=O — 38-fold lower, 0.12 mg/kg
- CC(C)(C)c1ccc2ncn(CC(=O)C[C@H]3NCC[C@@H]3O)c(=O)c2c1 — 2.2-fold higher, 10 mg/kg
- COc1cccc2c(=O)n(CC(=O)C[C@H]3NCC[C@@H]3O)cnc12 — 3-fold lower, 1.5 mg/kg

Tested on: not listed separately
Assay: Therapeutic index, ratio of MTD for Plasmodium berghei infected ICR mice (Mus musculus) to MCD for Plasmodium berghei
Conditions: read-out: TI

Point of comparison: `O=C(C[C@H]1NCC[C@@H]1O)Cn1cnc2ccc(F)cc2c1=O`, selectivity ratio 63. Against it:
- O=C(C[C@H]1NCC[C@@H]1O)Cn1cnc2ccc(C(F)(F)F)cc2c1=O — lower, 56
- O=C(C[C@H]1NCC[C@@H]1O)Cn1cnc2cccc(C(F)(F)F)c2c1=O — higher, 71
- O=C(C[C@H]1NCC[C@@H]1O)Cn1cnc2cccnc2c1=O — higher, 111
- O=C(C[C@H]1NCC[C@@H]1O)Cn1cnc2ccc(F)c(F)c2c1=O — lower, 43
- O=C(C[C@H]1NCC[C@@H]1O)Cn1cnc2cccc(F)c2c1=O — lower, 56
- O=C(C[C@H]1NCC[C@@H]1O)Cn1cnc2ncccc2c1=O — higher, 74
- O=C(C[C@H]1NCC[C@@H]1O)Cn1cnc2ccccc2c1=O — lower, 17
- O=C(C[C@H]1NCC[C@@H]1OCc1ccccc1)Cn1cnc2cccnc2c1=O — higher, 132
- CC(C)(C)c1cccc2ncn(CC(=O)C[C@H]3NCC[C@@H]3O)c(=O)c12 — lower, 11
- COc1ccc2c(=O)n(CC(=O)C[C@H]3NCC[C@@H]3O)cnc2c1 — lower, 10
- O=C(C[C@H]1NCC[C@@H]1O)Cn1cnc2ccncc2c1=O — higher, 107
- O=C(C[C@@H]1NCCC[C@H]1O)Cn1cnc2ccccc2c1=O [FEBRIFUGINE] — lower, 3
- O=C(C[C@H]1NCC[C@@H]1O)Cn1cnc2cnccc2c1=O — lower, 51
- O=C(C[C@H]1NCC[C@@H]1OCc1ccccc1)Cn1cnc2cccc(C(F)(F)F)c2c1=O — higher, 128
- CC(C)(C)c1ccc2ncn(CC(=O)C[C@H]3NCC[C@@H]3O)c(=O)c2c1 — lower, 12
- COc1cccc2c(=O)n(CC(=O)C[C@H]3NCC[C@@H]3O)cnc12 — lower, 10

Tested on: not listed separately
Assay: Toxicity in Plasmodium berghei infected ICR mice (Mus musculus) dosed intraperitoneally once daily for 4 days by Thompson test
Assay type: organism-based
Conditions: in vivo, ip

Point of comparison: `O=C(C[C@H]1NCC[C@@H]1O)Cn1cnc2cccc(C(F)(F)F)c2c1=O`, MTD at 96 h 335 mg/kg. Against it:
- O=C(C[C@H]1NCC[C@@H]1O)Cn1cnc2ccc(F)cc2c1=O — within 1.5-fold, 425 mg/kg
- O=C(C[C@H]1NCC[C@@H]1O)Cn1cnc2ccc(C(F)(F)F)cc2c1=O — within 1.5-fold, 440 mg/kg
- CCN(CC)CCCC(C)Nc1ccnc2cc(Cl)ccc12 (stereo not drawn) [CHLOROQUINE] — within 1.5-fold, 240 mg/kg
- O=C(C[C@H]1NCC[C@@H]1O)Cn1cnc2cccnc2c1=O — within 1.5-fold, 345 mg/kg
- O=C(C[C@H]1NCC[C@@H]1O)Cn1cnc2ccc(F)c(F)c2c1=O — within 1.5-fold, 379 mg/kg
- O=C(C[C@H]1NCC[C@@H]1O)Cn1cnc2cccc(F)c2c1=O — within 1.5-fold, 399 mg/kg
- O=C(C[C@H]1NCC[C@@H]1O)Cn1cnc2ncccc2c1=O — within 1.5-fold, 439 mg/kg
- O=C(C[C@H]1NCC[C@@H]1O)Cn1cnc2ccccc2c1=O — 2.3-fold lower, 144 mg/kg
- O=C(C[C@H]1NCC[C@@H]1OCc1ccccc1)Cn1cnc2cccnc2c1=O — 3.3-fold lower, 102 mg/kg
- CC(C)(C)c1cccc2ncn(CC(=O)C[C@H]3NCC[C@@H]3O)c(=O)c12 — within 1.5-fold, 429 mg/kg
- COc1ccc2c(=O)n(CC(=O)C[C@H]3NCC[C@@H]3O)cnc2c1 — 6.1-fold lower, 55 mg/kg
- O=C(C[C@H]1NCC[C@@H]1O)Cn1cnc2ccncc2c1=O — within 1.5-fold, 310 mg/kg
- O=C(C[C@@H]1NCCC[C@H]1O)Cn1cnc2ccccc2c1=O [FEBRIFUGINE] — 9.6-fold lower, 35 mg/kg
- O=C(C[C@H]1NCC[C@@H]1O)Cn1cnc2cnccc2c1=O — within 1.5-fold, 338 mg/kg
- O=C(C[C@H]1NCC[C@@H]1OCc1ccccc1)Cn1cnc2cccc(C(F)(F)F)c2c1=O — 3.8-fold lower, 88 mg/kg
- CC(C)(C)c1ccc2ncn(CC(=O)C[C@H]3NCC[C@@H]3O)c(=O)c2c1 — 1.5-fold higher, 504 mg/kg
- COc1cccc2c(=O)n(CC(=O)C[C@H]3NCC[C@@H]3O)cnc12 — 6.6-fold lower, 51 mg/kg

Tested on: Plasmodium falciparum
Assay: Antiplasmodial activity after 48 hrs against chloroquine-resistant Plasmodium falciparum W2 in human erythrocytes by [3H]hypoxanthine uptake
Assay type: functional, organism-based
Conditions: not given
Procedure, shortened: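 Chloroquine-resistant W2 P. falciparum grown in RPMI 1640 with 6% human erythrocytes and 10% human serum, under 5% CO2, 5% O2, 90% N2 at 37°C. Sensitivity tested by semi-automated micro-dilution. [3H]hypoxanthine incorporation measured across compound concentrations, and IC50 derived from it.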

Point of comparison: `COc1ccc2c(=O)n(CC(=O)C[C@H]3NCC[C@@H]3O)cnc2c1`, IC50 0.62 ng/mL (≈ 1.95 nM). Against it:
- O=C(C[C@H]1NCC[C@@H]1O)Cn1cnc2ccc(F)cc2c1=O — 2.4-fold lower, 0.26 ng/mL (≈ 0.852 nM)
- O=C(C[C@H]1NCC[C@@H]1O)Cn1cnc2ccc(C(F)(F)F)cc2c1=O — 2.2-fold lower, 0.28 ng/mL (≈ 0.788 nM)
- O=C(C[C@H]1NCC[C@@H]1O)Cn1cnc2cccc(C(F)(F)F)c2c1=O — 2.7-fold lower, 0.23 ng/mL (≈ 0.647 nM)
- O=C(C[C@H]1NCC[C@@H]1O)Cn1cnc2cccnc2c1=O — 5.2-fold lower, 0.12 ng/mL (≈ 0.416 nM)
- O=C(C[C@H]1NCC[C@@H]1O)Cn1cnc2ccc(F)c(F)c2c1=O — 1.5-fold lower, 0.4 ng/mL (≈ 1.24 nM)
- O=C(C[C@H]1NCC[C@@H]1O)Cn1cnc2cccc(F)c2c1=O — 2.1-fold lower, 0.29 ng/mL (≈ 0.95 nM)
- O=C(C[C@H]1NCC[C@@H]1O)Cn1cnc2ncccc2c1=O — 1.8-fold lower, 0.34 ng/mL (≈ 1.18 nM)
- O=C(C[C@H]1NCC[C@@H]1O)Cn1cnc2ccccc2c1=O — within 1.5-fold, 0.56 ng/mL (≈ 1.95 nM)
- O=C(C[C@H]1NCC[C@@H]1OCc1ccccc1)Cn1cnc2cccnc2c1=O — 4.4-fold lower, 0.14 ng/mL (≈ 0.37 nM)
- CC(C)(C)c1cccc2ncn(CC(=O)C[C@H]3NCC[C@@H]3O)c(=O)c12 — 4.7-fold higher, 2.9 ng/mL (≈ 8.44 nM)
- O=C(C[C@H]1NCC[C@@H]1O)Cn1cnc2ccncc2c1=O — 4.4-fold lower, 0.14 ng/mL (≈ 0.486 nM)
- O=C(C[C@@H]1NCCC[C@H]1O)Cn1cnc2ccccc2c1=O [FEBRIFUGINE] — within 1.5-fold, 0.76 ng/mL (≈ 2.52 nM)
- O=C(C[C@H]1NCC[C@@H]1O)Cn1cnc2cnccc2c1=O — 2-fold lower, 0.31 ng/mL (≈ 1.08 nM)
- O=C(C[C@H]1NCC[C@@H]1OCc1ccccc1)Cn1cnc2cccc(C(F)(F)F)c2c1=O — 3.3-fold lower, 0.19 ng/mL (≈ 0.427 nM)
- CC(C)(C)c1ccc2ncn(CC(=O)C[C@H]3NCC[C@@H]3O)c(=O)c2c1 — 5.5-fold higher, 3.4 ng/mL (≈ 9.9 nM)
- COc1cccc2c(=O)n(CC(=O)C[C@H]3NCC[C@@H]3O)cnc12 — within 1.5-fold, 0.57 ng/mL (≈ 1.8 nM)
